# Measured values as given in ChEMBL document CHEMBL3045158, “Synthesis and antiviral activities of chiral thiourea derivatives containing an alpha-aminophosphonate moiety” (J Agric Food Chem, 2009).
# Tests used:
# Tobacco mosaic virus [1] = test: Antiviral activity against Tobacco mosaic virus (TMV) in compound treated Nicotiana tabacum L.leaves assessed as curative effect from local lesions at 500 ug/ml measured after 3 to 4 days; format: functional
# Tobacco mosaic virus [2] = test: Antiviral activity against Tobacco mosaic virus (TMV) in compound treated Nicotiana tabacum L.leaves assessed as protective effect from local lesions at 500 ug/ml measured after 3 to 4 days; format: functional
# How it was run: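 Half-leaf test on same-age N. tabacum L. leaves: compound solution smeared on the left half, solvent on the right as control. Leaves were inoculated 12 h later by brush with TMV at 6 × 10-3 mg/mL on silicon carbide-dusted leaves, then rinsed with water. Local lesions were counted 3–4 days later, three repetitions. Inhibition % = (control lesions − treated lesions)/control lesions × 100.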
# Tobacco mosaic virus [3] = test: Antiviral activity against Tobacco mosaic virus (TMV) in compound treated Nicotiana tabacum L.leaves assessed as curative effect; format: functional, organism-based
# Tobacco mosaic virus [4] = test: Antiviral activity against Tobacco mosaic virus (TMV) in compound treated Nicotiana tabacum L.leaves assessed as curative effect at 250 ug/ml; format: functional
# Tobacco mosaic virus [5] = test: Antiviral activity against Tobacco mosaic virus (TMV) in compound treated Nicotiana tabacum L.leaves assessed as curative effect at 125 ug/ml; format: functional
# Tobacco mosaic virus [6] = test: Antiviral activity against Tobacco mosaic virus (TMV) in compound treated Nicotiana tabacum L.leaves assessed as curative effect at 500 ug/ml; format: functional
Structure (SMILES),Activity (Tobacco mosaic virus [1]) [%],Activity (Tobacco mosaic virus [2]) [%],EC50 (Tobacco mosaic virus [3]) [µg/mL],Activity (Tobacco mosaic virus [4]) [%],Activity (Tobacco mosaic virus [5]) [%],Activity (Tobacco mosaic virus [6]) [%]
CCOP(=O)(OCC)C(NC(=S)N[C@@H](C)c1ccccc1)c1ccccc1 (stereo not given in full),41.8,37.6,–,–,–,–
CCCOP(=O)(OCCC)C(NC(=S)N[C@@H](C)C1CCCCC1)c1ccccc1 (stereo not given in full),54.3,30.9,240,49,39.1,54.8
CC(C)OP(=O)(OC(C)C)C(NC(=S)N[C@@H](C)c1ccccc1)c1ccccc1 (stereo not given in full),36.8,36.9,–,–,–,–
CCOP(=O)(OCC)C(NC(=S)N[C@@H](C)C1CCCCC1)c1ccccc1 (stereo not given in full),36.3,36.4,–,–,–,–
CNCC(=O)N[C@@H](CO)C(=O)N[C@H]1[C@H](O)[C@@H](O)[C@H](n2ccc(N)nc2=O)O[C@@H]1C(N)=O [NINGNANMYCIN],56.2,60.6,227,50.7,41.9,56.2
CCCOP(=O)(OCCC)C(NC(=S)N[C@H](C)C1CCCCC1)c1ccccc1 (stereo not given in full),40.7,37.9,–,–,–,–
CCOP(=O)(OCC)C(NC(=S)N[C@H](C)c1ccccc1)c1ccccc1 (stereo not given in full),45.2,42.6,–,–,–,–
CCCCOP(=O)(OCCCC)C(NC(=S)N[C@@H](C)C1CCCCC1)c1ccccc1 (stereo not given in full),50.4,36.3,379,37.2,32.9,50.4
CC(C)OP(=O)(OC(C)C)C(NC(=S)N[C@@H](C)C1CCCCC1)c1ccccc1 (stereo not given in full),50.4,36.3,413,36.7,29,50.4
CCCOP(=O)(OCCC)C(NC(=S)N[C@H](C)c1ccccc1)c1ccccc1 (stereo not given in full),41.9,45.9,–,–,–,–
CC(C)OP(=O)(OC(C)C)C(NC(=S)N[C@H](C)C1CCCCC1)c1ccccc1 (stereo not given in full),34.6,33.7,–,–,–,–
CCCOP(=O)(OCCC)C(NC(=S)N[C@@H](C)c1ccccc1)c1ccccc1 (stereo not given in full),50.5,42.7,400,37.7,30.9,50.5
CCOP(=O)(OCC)C(NC(=S)N[C@H](C)C1CCCCC1)c1ccccc1 (stereo not given in full),40.1,33.1,–,–,–,–
CC(C)OP(=O)(OC(C)C)C(NC(=S)N[C@H](C)c1ccccc1)c1ccccc1 (stereo not given in full),34.5,46.3,–,–,–,–
CCCCOP(=O)(OCCCC)C(NC(=S)N[C@H](C)C1CCCCC1)c1ccccc1 (stereo not given in full),34.6,33.7,–,–,–,–
